Tested on: MS2 coat protein
Experiment: apparent Kd, MS2 coat protein; higher = weaker binding; RNA-MaP array; FMN 200 µM where present
Method in brief: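 Green signal from SNAP-549-labelled MS2 coat protein was normalised to red-channel RNA signal and to the median Fmax of control clusters. The protein was titrated from 0.7 or 1.5 nM, doubling to 3 µM, without and then with constant ligand, over designs transcribed by stalled E. coli RNA polymerase on Illumina sequencing-chip clusters, in 100 mM Tris-HCl pH 7.5, 80 mM KCl, 4 mM MgCl2, BSA, DTT, yeast tRNA and Tween-20. The apparent Kd is the median of filtered per-cluster binding-curve fits.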

[1] = designed as: ON switch for flavin mononucleotide, no ligand
[2] = ligand present: flavin mononucleotide, designed as: ON switch for flavin mononucleotide
[3] = designed as: OFF switch for flavin mononucleotide, no ligand
[4] = ligand present: flavin mononucleotide, designed as: OFF switch for flavin mononucleotide

Sequence | apparent Kd [1] | apparent Kd [2] | apparent Kd [3] | apparent Kd [4]
UUGGACGUCGUAGGAUAUGUAGGAUAUUCCUACAUGAGGAUCACCCAUGUUGACAUAGAAGAAGGACAGAAGGACGAUGUCCAU | 88.3 nM | 4.86 nM |  | 
UUGGUGUACGUAGGAUAUGUAGGAUAUUCCUACAUGAGGAUCACCCAUGUAUGCAUGGAAGAAGGACAGAAGGACGUGCACCAU | 203 nM | 14 nM |  | 
UAGGUGUGAGGAUAUGGUAAAGAUAAGAUGAUGAAAGAACUCCAGAAGGCACAUGAGGAUCACCCAUGUAGAUG |  |  | 28 nM | 70.8 nM
AACCUAUUACAGAAGGCCAGCUACAUGAGGAUCACCCAUGUCGAGUCAUGGAGGAUAUGUAGUAAUUCACUCACAGAUGAGUAC | 28.9 nM | 5.78 nM |  | 
GAAAAACAUGAGGAUCACCCAUGUGAGAAUAUGGGAGGAUAUACGAGGACGAGAGUCAAGGUAGAAGGCCUAAAAG | 96.3 nM | 15.2 nM |  | 
ACAUUUAUAUCAGGAUAUACAAUACAAUGAUUAGUAGAAGGGAUUAAUACAUGAGGAUCACCCAUGUCAUGUGUCAUAAUAACC |  |  | 25.8 nM | 19.6 nM
CCCACGAAAGUCGAACGAUGUAGCAGAAGGACAUGAGGAUCACCCAUGUCAGCUGUAACAGCCAUGUAGGAUAUGCUACAUGGG |  |  | 6.05 nM | 5.77 nM
UGUAUGUAGGCAGGAUAUACAUGAAUAUAUAUGAUGUAGUAUGAUGUAACAUGAGGAUCACCCAUGUAGAAGGGCCAGUGUAUA |  |  | 102 nM | 164 nM
GAGCGAAAGCUCAAUGUCGAUAGCAGAAGGGCAUGAAAACAUGAAAACACAUGAGGAUCACCCAUGUAGGAUAUGCUAUCGACU |  |  | 10.6 nM | 17.6 nM
CGUAUGUCAGGAUAUGCGCGCGAUCAUUACACUCGGAAUUGGCAGAAGGGACAUGAGGAUCACCCAUGUGGCCC |  |  | 34.4 nM | 37.4 nM
ACAUACAUUCGAGGAUAUCGGUGAUAAAUUUUACGAGAAGGCGAUUUACGGCAUAAUGCUGUAGACAUGAGGAUCACCCAUGUA | 71.5 nM | 39.2 nM |  | 
UGCAGACGAGGAUAUAGAUUUAAGUACAUGAGGAUCACCCAUGUGCAUAUGUAUUUAGAUUUAGAAGGCGUCUGCA |  |  | 482 nM | 469 nM
CCGUAGAUGGGACAGGAUAUGACUGUCGUCACAUGAGGAUCACCCAUGUCCCGGCAAUGCCACCGUUAGAAGGGUCCCGUCUCGG | 14.4 nM | 15 nM |  | 
GAUUCACAUGAGGAUCACCCAUGUCGUUAUAUGGGAGGAUAUACGUGGACCGUAGUCCGCGUAGAAGGCCUAAUUG | 378 nM | 81.2 nM |  | 
GCAUCCAAUGUGAGGAUAUACCUCUGGAUACAGAGGUAGAAGGCACAUGAGGAUCACCCAUGUUACUAGGAUGC |  |  | 20.8 nM | 44.4 nM
GCCAUCACAUGAGGAUAUGCUCCCGUUUCGGGAGCAGAAGGCGUGUCAUUAGACAUGAGGAUCACCCAUGUAGUUAAGAUGGCA | 667 nM | 22.8 nM |  | 
GUACCUUAUGAGAAGGCGAUCAUGAAACAUGAUCGAGGAUAUCAUGAAAACAUGAGGAUCACCCAUGUAUGGGUAUUAUGGUAC | 49.6 nM | 17.7 nM |  | 
CUCAAACAUGAGGAUCACCCAUGUGUUGUCGUGGGAGGAUAUCCCGGUUCGGUGGCGUCGGGAGAAGGCCUAUGUC | 68 nM | 35 nM |  | 
UUCAUGUGAGGAUAUAAAAGGAAGGUGGUAUCUAUCAACAAUUAGAAGGCACAUGAGGAUCACCCAUGUCUGAA |  |  | 67 nM | 60.9 nM
AAUAAACAUGAGGAUCACCCAUGUAAAUGGGCGAUAGGAUAUGCGAAAAUAAAGAAAGAAGCAGAAGGAUCGAAGA | 846 nM | 509 nM |  | 
CUAUCAAGCAAGGAUAUGCAAUUUAUUAUUUAUGCAGAAGGUGCAACAUGAGGAUCACCCAUGUUUCUGGGUUU |  |  | 51.5 nM | 91.5 nM
GGCAUACAUGAGGAUCACCCAUGUUCAACCUAGAUAGGAUAUGGGCCUCUUGUAUUAGGCCCAGAAGGAUCUGUAA | 103 nM | 29.6 nM |  | 
GGUGCGUAUGUGAGGAUAUGCUGGUCCUUGGAUCUGCAGAAGGCACAUGAGGAUCACCCAUGUGGUGUCGUACC |  |  | 356 nM | 28.5 nM
AAGGAUAGAGGAUAUACAUAGAUACAGAUUCAUGUAGAAUUACAUGAGGAUCACCCAUGUAGAAGGCUAUCCUA |  |  | 635 nM | 29 nM

Sequence | apparent Kd [1] | apparent Kd [2] | apparent Kd [3] | apparent Kd [4]
UCAUUUUUACAAGGAUAUCAAUAUAAUAUAAUAGCUACAUGAGGAUCACCCAUGUUUUAGCGUGGUGAGAAGGUGUAUUGUCGG | 89.5 nM | 63 nM |  | 
AUUCUAAUAGCAGGAUAUCCCAGUAUCCUAAGUCAAAAGUUUUUGACAUGAGGAUCACCCAUGUGGGAGAAGGGCUCUGGAUAA |  |  | 111 nM | 65.8 nM
GACUUGUCAGGAUAUCUUACAUUUGCAUCGUAGUUACCAUUGGAGAAGGGACAUGAGGAUCACCCAUGUUUGGU |  |  | 35.2 nM | 34.9 nM
CCCUAAUAUCGAGGAUAUGUCUAGACACAUGAGGAUCACCCAUGUAUGUGUAUAGAAGGCGAUAUUAACAGCAUGUUACAUGGG | 315 nM | 101 nM |  | 
UCGCUGCGAGGAUAUACGUUUGCGCGUUUUCGUUUGCGCGUACAUGAGGAUCACCCAUGUAGAAGGCGCGCUGC |  |  | 15.4 nM | 15.5 nM
ACGAAACAUGAGGAUCACCCAUGUGAGGAUAUGUAAAUACUAGACAAAUAACAGAAAAACAGAAGGCACUCAGA |  |  | 24.3 nM | 22 nM
UUAAAUCAUGUAGGAUAUGCAUGGCGAAGCUACGCAGAAGGACAUGAGGAUCACCCAUGUUAUAGCUACCCAGUACGGUGGCAA |  |  | 95.5 nM | 251 nM
AGAAAUUCAGGAUAUACAUGAGGAUCACCCAUGUUUGGCAGAGGCGCCGAGAUCCCACGUAGAAGGGAAAAGAC |  |  | 37.1 nM | 79.9 nM
GUGUACAGAGGAUAUACUGGAGCUAGGAAACUAGCAACUUCACAUGAGGAUCACCCAUGUAGAAGGCUGUACAC |  |  | 17.1 nM | 65.7 nM
GGUAAGAUGCAGAAGGUGUUAGCUAGAGCUACGACAUGAGGAUCACCCAUGUACUAGAAACAGUACAAGGAUAUGCAUCUUACU | 18.9 nM | 6.53 nM |  | 
UUUAUGGGACAGAAGGGCAUUUACAUGAGGAUCACCCAUGUUCAUCAUUGCAGGAUAUGUAUUACAUGAGGAUCACCUAUGUAC | 74.9 nM | 24.4 nM |  | 
UUGUUCUGAGGAUAUACAUGAGGAUCACCCAUGUGUUUCUGCUUGGUGUCUUGCGAAUGUAGAAGGCUGUUCUC |  |  | 37.5 nM | 40.2 nM
AGAUGGUAGAUAGGAUAUCAUGUGCUGACAUGAGGAUCACCCAUGUAGGGACGUCAGUCCAAUUAUGAGAAGGAUCUACCAUCU | 61 nM | 39.3 nM |  | 
UUUUAACAUGAGGAUCACCCAUGUGAGGAUAUCGAAAUUUAUAUUAAUAUUAUUAAUACGAGAAGGCACAUUUU |  |  | 36.9 nM | 61.8 nM
CUCCUGCAAGGAUAUACAUAGUGACGUCUGUUUAAUCUUAAACAUGAGGAUCACCCAUGUAGAAGGUGCGUCAC |  |  | 16.7 nM | 18.1 nM
UGUCGUGUUCGAGGAUAUGAAACUAGGCCGGGCACUGUACACCCGCCUGUCUCAGAAGGCGGACAUGAGGAUCACCCAUGUAAA |  |  | 294 nM | 22.1 nM
GCAGCAAUCUUUAACAUGAGGAUCACCCAUGUCGAGAGAUAUGAGGAUAUGCAUCUGAAGAAGAUGCAGAAGGCAUUGUGCUGC | 6.26 nM | 5 nM |  | 
CUCGAGCCAAGGCUCGCGAGUACACAGGAUAUGGAAAGUCACAUGAGGAUCACCCAUGUCCAAAACCAGAAGGGUGAGACUAAG | 425 nM | 85.7 nM |  | 
AAUAACAGAGGAUAUACUAUUUUAUGUAUUUAUUAUUUUGAACAUGAGGAUCACCCAUGUAGAAGGCUGAAUGA |  |  | 26.4 nM | 22 nM
CGGCGGAAAGGAUAUGCAGUAAUAUCCAAAUGUGGGCCACGACAUGAGGAUCACCCAUGUAGAAGGUUCAGCCG |  |  | 14.7 nM | 13.6 nM
UUCAGCUCGUGAGGAUAUACAUGUGCUGGAAACAGCACUAAUUAAAUCACAUGAGGAUCACCCAUGUAGAAGGCACGAGCUGAG |  |  | 16.2 nM | 25.8 nM
UUAUUAAAUGUAGGAUAUGCAUAUUAUUAUUAUGCAGAAGGACAUGAGGAUCACCCAUGUAUAUUAUUAUUAUUUAUUAUUUAU |  |  | 45.7 nM | 61.7 nM
AGCUGUGACGUUACAGUUCCGUUACAUGAGGAUCACCCAUGUCAGGAUAUAUGCACUCUUGAAUCAUAGAAGGGACAGAGGUGG |  |  | 161 nM | 157 nM
UUAUGAGAGCAGGAUAUCUUAUUUUUUUUUUGUGGAGAAGGGCUGACAUGAGGAUCACCCAUGUGGUCCUAGAU |  |  | 27.9 nM | 32.9 nM
